Test results published in publication PMC12480952 (Nature Communications, 2025).

Test system: FLAG-tagged, full-length WT BCL-2
Test: Streptavidin pull-down from HEK 293T lysate, FLAG-BCL-2 WT, anti-FLAG western
Assay type: binding, human
Details: biotinylated BAD SAHB 4.2 1 μM, 300 μg lysate, overnight 4 °C
How it was run: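 HEK 293T cells (DMEM, 10% FBS, penicillin/streptomycin, 2 mM glutamine; mycoplasma-free) were transfected at 70% confluence with 3 μg of plasmid encoding N-FLAG full-length BCL-2 (aa 1–239) and lysed after 24 h in CHAPS buffer. Lysate (300 μg) took 1 μM biotinylated test peptide ± competitor (0.1, 1.0, 10 μM), overnight, 4 °C. Streptavidin agarose capture followed (2 h, room temperature), then PBS and 1% NP-40 washes, LDS elution and anti-FLAG western; three independent repeats.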

Question: Which “displacement of biotin-BAD SAHB 4.2 from FLAG-BCL-2 WT” value (venetoclax 1 μM) does the source give for `CC1(C)CCC(CN2CCN(c3ccc(C(=O)NS(=O)(=O)c4ccc(NCC5CCOCC5)c([N+](=O)[O-])c4)c(Oc4cnc5[nH]ccc5c4)c3)CC2)=C(c2ccc(Cl)cc2)C1` [venetoclax] here?
Answer: The value was “near complete dissociation”.

Question: And the “displacement of biotin-BAD SAHB 4.2 from FLAG-BCL-2 WT” value (venetoclax 10 μM)?
Answer: Its value is “complete dissociation”.
